{
  "source": "ChEMBL document CHEMBL4689842",
  "about": "“EUbOPEN Chemogenomics Library wave 1” (2021)",
  "tested_on": "HEK-293T",
  "assay": "Multiplex assay against HEK293T;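 on Population Tubulin-Different-Phenotype (%): share of the cells with healthy nuclei that show this phenotype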",
  "format": "toxicity, cell-based",
  "settings": "human",
  "method_in_brief": "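Cells were classed with CellPathfinder machine-learning gating, first as Hoechst high-intensity objects or normal cells, then (normal cells) as healthy, pyknosed or fragmented nuclei, and finally (pyknosed cells) as mitotic or apoptotic. Staining of live cells at seeding used Hoechst33342, BioTracker Green Microtubule Cytoskeleton Dye, MitoTracker Red and Annexin V Alexa Fluor 680, with imaging on a CQ1 microscope at 37°C and 5% CO2 after compound addition. Tubulin, mitochondrial-mass and membrane-permeability phenotypes are per cents of healthy-nucleus cells.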",
  "key": {"[1]": {"settings": "12 h, 1 µM, compound concentration 1 uM, replicate 1"}, "[2]": {"settings": "12 h, 1 µM, compound concentration 1 uM, replicate 2"}, "[3]": {"settings": "12 h, 10 µM, compound concentration 10 uM, replicate 1"}, "[4]": {"settings": "12 h, 10 µM, compound concentration 10 uM, replicate 2"}, "[5]": {"settings": "24 h, 1 µM, compound concentration 1 uM, replicate 1"}, "[6]": {"settings": "24 h, 1 µM, compound concentration 1 uM, replicate 2"}, "[7]": {"settings": "24 h, 10 µM, compound concentration 10 uM, replicate 1"}, "[8]": {"settings": "24 h, 10 µM, compound concentration 10 uM, replicate 2"}},
  "data": [
    {"smiles": "C=CC(=O)Nc1ccc2[nH]c(=O)n(C3CCN(Cc4ccc(-c5nc6cc[nH]c(=O)c6cc5-c5ccccc5)cc4)CC3)c2c1", "note": "[Borussertib]", "values": [
      {"measurement": "Population Apoptotic (%)", "setting": "[1]", "value": 18, "unit": "%"},
      {"measurement": "Population Fragmented Nuclei (%)", "setting": "[1]", "value": 16, "unit": "%"},
      {"measurement": "Population Healthy Nuclei (%)", "setting": "[1]", "value": 66, "unit": "%"},
      {"measurement": "Population Hoechst High Intensity Objects (%)", "setting": "[1]", "value": 13, "unit": "%"},
      {"measurement": "Population Membrane Permeable-Phenotype (%)", "setting": "[1]", "value": 5, "unit": "%"},
      {"measurement": "Population Mitochondria Different-Phenotype (%)", "setting": "[1]", "value": 5, "unit": "%"},
      {"measurement": "Population Mitotic Cells (%)", "setting": "[1]", "value": 81, "unit": "%"},
      {"measurement": "Population Normal (%)", "setting": "[1]", "value": 86, "unit": "%"},
      {"measurement": "Population Pyknosed Nuclei (%)", "setting": "[1]", "value": 17, "unit": "%"},
      {"measurement": "Population Tubulin-Different-Phenotype (%)", "setting": "[1]", "value": 5, "unit": "%"},
      {"measurement": "Total Cell Count", "setting": "[1]", "value": 656},
      {"measurement": "Population Apoptotic (%)", "setting": "[2]", "value": 14, "unit": "%"},
      {"measurement": "Population Fragmented Nuclei (%)", "setting": "[2]", "value": 7, "unit": "%"},
      {"measurement": "Population Healthy Nuclei (%)", "setting": "[2]", "value": 86, "unit": "%"},
      {"measurement": "Population Hoechst High Intensity Objects (%)", "setting": "[2]", "value": 3, "unit": "%"},
      {"measurement": "Population Membrane Permeable-Phenotype (%)", "setting": "[2]", "value": 3, "unit": "%"},
      {"measurement": "Population Mitochondria Different-Phenotype (%)", "setting": "[2]", "value": 12, "unit": "%"},
      {"measurement": "Population Mitotic Cells (%)", "setting": "[2]", "value": 85, "unit": "%"},
      {"measurement": "Population Normal (%)", "setting": "[2]", "value": 96, "unit": "%"},
      {"measurement": "Population Pyknosed Nuclei (%)", "setting": "[2]", "value": 5, "unit": "%"},
      {"measurement": "Population Tubulin-Different-Phenotype (%)", "setting": "[2]", "value": 12, "unit": "%"},
      {"measurement": "Total Cell Count", "setting": "[2]", "value": 1375},
      {"measurement": "Population Apoptotic (%)", "setting": "[3]", "value": 24, "unit": "%"},
      {"measurement": "Population Fragmented Nuclei (%)", "setting": "[3]", "value": 17, "unit": "%"},
      {"measurement": "Population Healthy Nuclei (%)", "setting": "[3]", "value": 48, "unit": "%"},
      {"measurement": "Population Hoechst High Intensity Objects (%)", "setting": "[3]", "value": 13, "unit": "%"},
      {"measurement": "Population Membrane Permeable-Phenotype (%)", "setting": "[3]", "value": 9, "unit": "%"},
      {"measurement": "Population Mitochondria Different-Phenotype (%)", "setting": "[3]", "value": 25, "unit": "%"},
      {"measurement": "Population Mitotic Cells (%)", "setting": "[3]", "value": 75, "unit": "%"},
      {"measurement": "Population Normal (%)", "setting": "[3]", "value": 86, "unit": "%"},
      {"measurement": "Population Pyknosed Nuclei (%)", "setting": "[3]", "value": 33, "unit": "%"},
      {"measurement": "Population Tubulin-Different-Phenotype (%)", "setting": "[3]", "value": 44, "unit": "%"},
      {"measurement": "Total Cell Count", "setting": "[3]", "value": 585},
      {"measurement": "Population Apoptotic (%)", "setting": "[4]", "value": 17, "unit": "%"},
      {"measurement": "Population Fragmented Nuclei (%)", "setting": "[4]", "value": 4, "unit": "%"},
      {"measurement": "Population Healthy Nuclei (%)", "setting": "[4]", "value": 84, "unit": "%"},
      {"measurement": "Population Hoechst High Intensity Objects (%)", "setting": "[4]", "value": 4, "unit": "%"},
      {"measurement": "Population Membrane Permeable-Phenotype (%)", "setting": "[4]", "value": 12, "unit": "%"},
      {"measurement": "Population Mitochondria Different-Phenotype (%)", "setting": "[4]", "value": 43, "unit": "%"},
      {"measurement": "Population Mitotic Cells (%)", "setting": "[4]", "value": 82, "unit": "%"},
      {"measurement": "Population Normal (%)", "setting": "[4]", "value": 95, "unit": "%"},
      {"measurement": "Population Pyknosed Nuclei (%)", "setting": "[4]", "value": 11, "unit": "%"},
      {"measurement": "Population Tubulin-Different-Phenotype (%)", "setting": "[4]", "value": 82, "unit": "%"},
      {"measurement": "Total Cell Count", "setting": "[4]", "value": 1080},
      {"measurement": "Population Apoptotic (%)", "setting": "[5]", "value": 15, "unit": "%"},
      {"measurement": "Population Fragmented Nuclei (%)", "setting": "[5]", "value": 14, "unit": "%"},
      {"measurement": "Population Healthy Nuclei (%)", "setting": "[5]", "value": 75, "unit": "%"},
      {"measurement": "Population Hoechst High Intensity Objects (%)", "setting": "[5]", "value": 11, "unit": "%"},
      {"measurement": "Population Membrane Permeable-Phenotype (%)", "setting": "[5]", "value": 8, "unit": "%"},
      {"measurement": "Population Mitochondria Different-Phenotype (%)", "setting": "[5]", "value": 3, "unit": "%"},
      {"measurement": "Population Mitotic Cells (%)", "setting": "[5]", "value": 84, "unit": "%"},
      {"measurement": "Population Normal (%)", "setting": "[5]", "value": 88, "unit": "%"},
      {"measurement": "Population Pyknosed Nuclei (%)", "setting": "[5]", "value": 9, "unit": "%"},
      {"measurement": "Population Tubulin-Different-Phenotype (%)", "setting": "[5]", "value": 10, "unit": "%"},
      {"measurement": "Total Cell Count", "setting": "[5]", "value": 716},
      {"measurement": "Population Apoptotic (%)", "setting": "[6]", "value": 11, "unit": "%"},
      {"measurement": "Population Fragmented Nuclei (%)", "setting": "[6]", "value": 19, "unit": "%"},
      {"measurement": "Population Healthy Nuclei (%)", "setting": "[6]", "value": 77, "unit": "%"},
      {"measurement": "Population Hoechst High Intensity Objects (%)", "setting": "[6]", "value": 4, "unit": "%"},
      {"measurement": "Population Membrane Permeable-Phenotype (%)", "setting": "[6]", "value": 9, "unit": "%"},
      {"measurement": "Population Mitochondria Different-Phenotype (%)", "setting": "[6]", "value": 4, "unit": "%"},
      {"measurement": "Population Mitotic Cells (%)", "setting": "[6]", "value": 88, "unit": "%"},
      {"measurement": "Population Normal (%)", "setting": "[6]", "value": 95, "unit": "%"},
      {"measurement": "Population Pyknosed Nuclei (%)", "setting": "[6]", "value": 3, "unit": "%"},
      {"measurement": "Population Tubulin-Different-Phenotype (%)", "setting": "[6]", "value": 19, "unit": "%"},
      {"measurement": "Total Cell Count", "setting": "[6]", "value": 2108},
      {"measurement": "Population Apoptotic (%)", "setting": "[7]", "value": 34, "unit": "%"},
      {"measurement": "Population Fragmented Nuclei (%)", "setting": "[7]", "value": 15, "unit": "%"},
      {"measurement": "Population Healthy Nuclei (%)", "setting": "[7]", "value": 60, "unit": "%"},
      {"measurement": "Population Hoechst High Intensity Objects (%)", "setting": "[7]", "value": 16, "unit": "%"},
      {"measurement": "Population Membrane Permeable-Phenotype (%)", "setting": "[7]", "value": 8, "unit": "%"},
      {"measurement": "Population Mitochondria Different-Phenotype (%)", "setting": "[7]", "value": 33, "unit": "%"},
      {"measurement": "Population Mitotic Cells (%)", "setting": "[7]", "value": 65, "unit": "%"},
      {"measurement": "Population Normal (%)", "setting": "[7]", "value": 83, "unit": "%"},
      {"measurement": "Population Pyknosed Nuclei (%)", "setting": "[7]", "value": 23, "unit": "%"},
      {"measurement": "Population Tubulin-Different-Phenotype (%)", "setting": "[7]", "value": 68, "unit": "%"},
      {"measurement": "Total Cell Count", "setting": "[7]", "value": 518},
      {"measurement": "Population Apoptotic (%)", "setting": "[8]", "value": 16, "unit": "%"},
      {"measurement": "Population Fragmented Nuclei (%)", "setting": "[8]", "value": 8, "unit": "%"},
      {"measurement": "Population Healthy Nuclei (%)", "setting": "[8]", "value": 83, "unit": "%"},
      {"measurement": "Population Hoechst High Intensity Objects (%)", "setting": "[8]", "value": 9, "unit": "%"},
      {"measurement": "Population Membrane Permeable-Phenotype (%)", "setting": "[8]", "value": 9, "unit": "%"},
      {"measurement": "Population Mitochondria Different-Phenotype (%)", "setting": "[8]", "value": 43, "unit": "%"},
      {"measurement": "Population Mitotic Cells (%)", "setting": "[8]", "value": 83, "unit": "%"},
      {"measurement": "Population Normal (%)", "setting": "[8]", "value": 90, "unit": "%"},
      {"measurement": "Population Pyknosed Nuclei (%)", "setting": "[8]", "value": 8, "unit": "%"},
      {"measurement": "Population Tubulin-Different-Phenotype (%)", "setting": "[8]", "value": 90, "unit": "%"},
      {"measurement": "Total Cell Count", "setting": "[8]", "value": 1115}
    ]}
  ]
}
